# FGF22 binding: FGF22 (human) thermal shift binding; recombinant FGF22 thermal shift, SYPRO orange fluorescence; percent of sucrose octasulfate shift, DMSO zero; activity (Tm shift, normalised), % at 9.99 µM; actives 1.5% (n = 340,000); AID 651658;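 active = mean Tm shift, scaled 0 neutral to 100 positive control, at about 1.3% or above, every replicate too, limit read from the data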
# Target sequence (Q9HCT0 whole entry, looked up): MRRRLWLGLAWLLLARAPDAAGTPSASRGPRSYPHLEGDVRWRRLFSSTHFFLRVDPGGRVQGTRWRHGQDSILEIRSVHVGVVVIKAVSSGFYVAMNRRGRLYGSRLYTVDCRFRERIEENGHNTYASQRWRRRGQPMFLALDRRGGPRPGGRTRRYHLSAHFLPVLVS
# ZTA DNA inh: ZTA (EBV) inhibition in EBNA-1 counter-screen. ZTA-DNA binding, fluorescence polarization. inhibition, % at 11 µM. actives 0.15% (n = 320,000). AID 2234; in the data active = inhibition above about 33%
# Target sequence (P03206 whole entry, looked up): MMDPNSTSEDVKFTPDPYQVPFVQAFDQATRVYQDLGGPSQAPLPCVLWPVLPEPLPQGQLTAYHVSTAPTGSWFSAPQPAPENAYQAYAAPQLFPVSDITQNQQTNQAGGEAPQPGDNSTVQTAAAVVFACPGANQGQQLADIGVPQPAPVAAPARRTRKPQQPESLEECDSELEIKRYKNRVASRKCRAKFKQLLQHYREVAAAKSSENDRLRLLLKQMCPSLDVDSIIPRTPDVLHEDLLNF
# HCV NS3 hel inh: inhibitors of Hepatitis C virus NS3 helicase | NS3 helicase DNA unwinding, Cy5 molecular beacon fluorescence | inhibition, % at 10.9 µM | actives 0.56% (n = 290,000);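 active = inhibition above the mean of all tested compounds plus 3 SD, set per campaign, cut at about 35% in these data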;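 also: 0% = DMSO wells and 100% = thioflavine S control wells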
#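 System: HCV NS3 helicase fragment; control set: DMSO and thioflavine S; technique: Cy5 fluorescence at 0 and 60 min, beacon hairpin quenching; reagent: beacon DNA duplex substrate plus ATP; replicates: singlicate; schedule: 1 h reaction at 25 °C, ATP-initiated; medium: MOPS buffer pH 6.5 with MgCl2, DTT, Tween20, BSA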
# FID counter: fluorescent intercalator displacement, NS3 helicase counter-screen | DNA fluorescent intercalator displacement, fluorescence | inhibition, % at 7.9 µM | actives 0.17% (n = 290,000) | AID 1845; in the data active = inhibition above about 37%;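 also: 0% = vehicle and 100% = reference compound; higher means more ethidium bromide displaced from hairpin DNA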
# GRIN3A LBD mod: modulators (binders) of human NR3A ligand-binding domain | NR3A LBD differential scanning fluorimetry, Tm shift; 0% = protein alone, 100% = glycine-bound protein | Tm shift relative to glycine control, % at 25 µM | actives 2.5% (n = 340,000) | AID 1259313;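 active = melting temperature shift of at least 10% of the positive control shift, at one fixed dose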
# EBNA-1 inhibitor: blocks EBNA-1 binding to DNA; AID 1950; inhibition, % at 14.8 µM; EBNA-1 DNA binding, fluorescence polarization; actives 0.34% (n = 300,000); in the data active = inhibition above about 28%
# Numbers without * were called inactive; . = no result shown. Hits are enriched below; roughly 3.6% of the tested compounds scored in any of these assays.
SMILES,FGF22 binding,ZTA DNA inh,HCV NS3 hel inh,FID counter,GRIN3A LBD mod,EBNA-1 inhibitor
O=C(Cc1cccnc1)N1CC2(C1)[C@@H](c1ccccc1)[C@@H](CO)N2C(=O)C1CCCCC1,0,.,.,.,.,.
CC(C)[C@H](NC(=O)Nc1ccc(Oc2ccccc2)cc1)C(=O)O,.,8,14,-17,-1,1
COc1ccc(C(=O)Nc2ccc(NC(=O)c3cnccn3)cn2)cc1,0,-10,-10,-2,14*,0
O=C(NC1=NCCS1)c1ccc(Cl)c(S(=O)(=O)N2CCOCC2)c1,43*,11,12,3,-2,1
C[C@H](CO)N1C[C@H](C)[C@@H](CN(C)C(=O)NC2CCCCC2)OCCCC[C@H](C)Oc2ccc(NC(=O)c3ccccc3)cc2C1=O,0,.,.,.,.,.
COc1ccc(OC)c(-c2cn(S(=O)(=O)c3ccccc3)nc2N)c1,.,-5,-7,-5,17*,-12
O=C(Nc1ccc(S(=O)(=O)N2CCOCC2)cc1)c1cc(-c2cc(Cl)ccc2O)n[nH]1,0,13,22,10,36*,4
O=C(CN1C(=O)C(=O)N(Cc2ccccc2)C1=O)Nc1cc(Cl)cc(Cl)c1,0,12,-3,10,26*,0
COc1ccc2ccccc2c1/C=N/NC(=O)c1nnn(-c2nonc2N)c1C(C)C,0,-2,0,-13,13*,-19
COCC(=O)N(C)C[C@@H]1Oc2ncc(C#CC(C)(C)O)cc2C(=O)N([C@H](C)CO)C[C@@H]1C,0,.,.,.,.,.
O=C(c1cccc(Br)c1)N1CCCC1,.,-13,1,3,13*,4
COC(=O)C[C@H]1CC[C@@H]2[C@@H](COc3ccc(NC(=O)c4cnccn4)cc3C(=O)N2C)O1,0,.,.,.,.,.
C[C@@H]1O[C@@H](Oc2c(-c3ccc(O)c(O)c3)oc3cc(O)cc(O)c3c2=O)[C@H](O)[C@H](O)[C@H]1O,0,.,.,.,-2,.
CCN(CC)C(=O)CN1C(=O)c2cccc3cccc(c23)C1=O,43*,-8,-2,-1,-1,-2
COc1ccc(C(=O)OCC(=O)N2C(C)CCCC2C)cc1[N+](=O)[O-] (stereo unspecified),43*,12,7,-1,-1,0
CCCCNS(=O)(=O)c1ccc2nc(SCC(N)=O)[nH]c2c1,0,-3,-1,-6,2,3
Cc1c(Cl)ccc2c1NC(=O)[C@]21N[C@@H](Cc2ccccc2)[C@H]2C(=O)N(c3ccc(F)cc3)C(=O)[C@H]21,.,13,-16,-17,13*,5
O=C(N/N=C/c1c(O)ccc2ccccc12)Nc1ccccc1,0,9,.,.,39*,12
CCc1cc(C(=O)Nc2cc(Cl)ccc2N2CCN(C)CC2)sc1C,-1,-16,.,.,11*,-8
O=[N+]([O-])c1ccc(CSc2nnc(SCc3ccccc3)s2)cc1,44*,-10,8,0,-2,-10
O=C(NN=Cc1ccc(O)cc1)C(=O)NN=Cc1ccc(O)cc1,0,.,.,.,8,.
CO[C@@H]1CN(C)C(=O)c2ccc(NC(C)=O)cc2OC[C@@H](C)N(C(=O)Cc2ccccn2)C[C@@H]1C,-1,.,.,.,.,.
CN1CCC(=NNC(=O)C(=O)Nc2cccc(Br)c2)CC1,43*,-21,-7,-8,-1,-5
O=C(CC1SC(=Nc2ccccc2)N(Cc2ccccn2)C1=O)Nc1ccc(Br)cc1 (stereo unspecified),.,-3,-9,-20,12*,0
NS(=O)(=O)c1ccc(NC(=O)c2ccc(-c3ccccc3)cc2)cc1,0,.,22,-8,2,.
CCN(CC)CCn1c2ccccc2c2cnc(N)c(C#N)c21,.,12,18,50*,-1,1
C[C@H]1CN([C@@H](C)CO)C(=O)Cc2cc(NC(=O)Nc3ccc4c(c3)OCO4)ccc2O[C@H]1CN(C)S(=O)(=O)c1cn(C)cn1,0,.,.,.,.,.
c1ccc(-n2cc(CN3CCCC(CN4CCCC4)C3)c(-c3ccc4c(c3)OCO4)n2)cc1 (stereo unspecified),0,11,-33,40*,-2,5
O=C(N[C@H]1CC[C@H](CCn2cc(-c3ccccc3)nn2)O[C@H]1CO)c1ccccc1F,0,.,.,.,.,.
